Experimental data published in ChEMBL document CHEMBL1909610, “Synthesis and antioxidant activities of novel 4-Schiff base-7-benzyloxy-coumarin derivatives” (Bioorg Med Chem Lett, 2011).

What was measured:
Type in all cases: functional
[1] = Antioxidant activity assessed as ABTS radical scavenging activity after 3 mins by spectrophotometric analysis
How it was run: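 ABTS radical cation generated from 2 mM ABTS stock in PBS pH 7.4 reacted with 70 mM K2S2O8 in the dark at room temperature for 15-16 h, then diluted with PBS to A734 0.700 ± 0.030. Sample solutions at various concentrations mixed with ABTS radical (0.1:1.9 ml). Absorbance read at ambient temperature after 3 min. Percent scavenging vs control without sample; triplicate; IC50 = concentration scavenging 50%.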

[2] = test system: Radical scavenging activity; test: Antioxidant activity assessed as DPPH free radical scavenging activity after 30 mins by spectrophotometric analysis
How it was run: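 Sample dissolved in DMF at several concentrations, added to 0.004% (w/v) DPPH in ethanol, incubated at 37 °C. Absorbance at 517 nm after 30 min. Percent scavenging computed against a control lacking scavenger; triplicate means; IC50 taken as concentration giving 50% radical scavenging.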

[3] = Antioxidant activity assessed as hydroxyl radical scavenging activity after 1 hr by spectrophotometric analysis
How it was run: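 Salicylate method: 20 mM sodium salicylate, 1.5 mM FeSO4, sample at various concentrations, then 6 mM H2O2 (stock levels), mixed and held in a 37 °C water bath 1 h. Absorbance at 510 nm against blank; percent scavenging vs no-sample absorbance; triplicate; ascorbic acid positive control; IC50 as 50% scavenging concentration.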

[4] = Antioxidant activity assessed as superoxide anioin radical scavenging activity after 5 mins by spectrophotometric analysis
How it was run: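 Pyrogallol autoxidation at room temperature: 0.05 M Tris-HCl buffer, sample in DMF at various concentrations and 30 mM 1,2,3-trihydroxybenzene reacted 5 min. Stopped with 8.0 M HCl; absorbance at 320 nm against blank. Percent scavenging vs no-sample absorbance, triplicate; IC50 as concentration scavenging 50%.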

Row | SMILES | IC50 ([1]; read-out: IC50) [µM] | IC50 ([2]; read-out: IC50) [µM] | IC50 ([3]; read-out: IC50) [µM] | IC50 [4] [µM] | IC50 [2] | IC50 [3] | IC50 [1]
1 | Nc1ccccc1/N=C\c1cc(=O)oc2cc(OCc3ccccc3)ccc12 | 9.25 | 857 | 34.6 | 217 | – | – | –
2 | N/N=C\c1cc(=O)oc2cc(OCc3ccccc3)cc(OCc3ccccc3)c12 | 363 | – | > 2000 | 36.5 | Not Active | – | –
3 | Nc1ccccc1/N=C\c1cc(=O)oc2cc(OCc3ccccc3)cc(OCc3ccccc3)c12 | 7.53 | 315 | 624 | 258 | – | – | –
4 | O=c1cc(/C=N\c2ccc(O)cc2)c2c(OCc3ccccc3)cc(OCc3ccccc3)cc2o1 | 3.57 | 6.91 | 107 | 249 | – | – | –
5 | O=c1cc(/C=N\c2ccccc2O)c2ccc(OCc3ccccc3)cc2o1 | 1.29 | 33.3 | – | 469 | – | Not Active | –
6 | O=c1cc(/C=N\c2ccc(O)cc2)c2ccc(OCc3ccccc3)cc2o1 | 64.5 | 36.6 | 233 | 525 | – | – | –
7 | O=c1cc(/C=N\Nc2ccc([N+](=O)[O-])cc2[N+](=O)[O-])c2c(OCc3ccccc3)cc(OCc3ccccc3)cc2o1 | – | – | 734 | 292 | Not Active | – | Not Active
8 | O=c1cc(/C=N\Nc2ccccc2)c2c(OCc3ccccc3)cc(OCc3ccccc3)cc2o1 | 40.1 | 76.4 | 401 | 303 | – | – | –
9 | O=c1cc(/C=N\O)c2c(OCc3ccccc3)cc(OCc3ccccc3)cc2o1 | 38.6 | – | – | > 2000 | Not Active | Not Active | –
10 | O=c1cc(/C=N\Nc2ccc([N+](=O)[O-])cc2[N+](=O)[O-])c2ccc(OCc3ccccc3)cc2o1 | 6.49 | 10.5 | 1970 | 181 | – | – | –
11 | O=c1cc(/C=N\O)c2ccc(OCc3ccccc3)cc2o1 | 22.8 | 2410 | > 2000 | > 2000 | – | – | –
12 | O=c1cc(/C=N\Nc2ccccc2)c2ccc(OCc3ccccc3)cc2o1 | 13.2 | 57.7 | 455 | 416 | – | – | –
13 | O=c1cc(/C=N\Nc2ccc([N+](=O)[O-])cc2)c2c(OCc3ccccc3)cc(OCc3ccccc3)cc2o1 | 15.5 | 1610 | 97.9 | 419 | – | – | –
14 | O=c1cc(-c2nc3ccccc3[nH]2)c2ccc(OCc3ccccc3)cc2o1 | – | – | – | 146 | Not Active | Not Active | Not Active
15 | O=c1cc(/C=N\Nc2ccc([N+](=O)[O-])cc2)c2ccc(OCc3ccccc3)cc2o1 | 9.51 | 1350 | > 2000 | > 2000 | – | – | –
16 | Cc1cc(C(C)(C)C)c(O)c(C(C)(C)C)c1 [BUTYLATED HYDROXYTOLUENE] | 37 | 65.8 | > 2000 | 254 | – | – | –
17 | N/N=C\c1cc(=O)oc2cc(OCc3ccccc3)ccc12 | 9.74 | 1290 | – | 131 | – | Not Active | –
18 | O=c1cc(/C=N\c2ccccc2O)c2c(OCc3ccccc3)cc(OCc3ccccc3)cc2o1 | 7.76 | 16.2 | 348 | 33.1 | – | – | –
19 | O=C1O[C@H]([C@@H](O)CO)C(O)=C1O [ASCORBIC ACID] | 12.8 | 43.8 | 73.8 | 15.6 | – | – | –
